The EternaBench riboswitch data

Test system: MS2 coat protein
Assay: apparent Kd, MS2 coat protein; higher = weaker binding; RNA-MaP array; FMN 200 µM where present
Outline: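 The apparent Kd is reported as the median of filtered per-cluster binding-curve fits. To get these curves, designs transcribed by stalled E. coli RNA polymerase on Illumina sequencing-chip clusters were titrated with SNAP-549-labelled MS2 coat protein from 0.7 or 1.5 nM, doubling to 3 µM. Titrations were run without and then with constant ligand in 100 mM Tris-HCl pH 7.5, 80 mM KCl, 4 mM MgCl2, BSA, DTT, yeast tRNA and Tween-20, and green signal was normalised to red-channel RNA signal and control-cluster median Fmax.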

[1] = designed as: ON switch for flavin mononucleotide, no ligand
[2] = ligand present: flavin mononucleotide, designed as: ON switch for flavin mononucleotide
[3] = designed as: OFF switch for flavin mononucleotide, no ligand
[4] = ligand present: flavin mononucleotide, designed as: OFF switch for flavin mononucleotide

UGGUACUAGGGAGGAUAUGGGAAGAUACAUGAGGAUCACCCAUGUUUAAGAAUGCCUAGAGGCAACUAGAAGGCCCUAGUACCU
apparent Kd [1]: 393 nM
apparent Kd [2]: 19.1 nM

CUCCGGCAAGGAUAUGCGUCUUCUCCCAUGAAACAAAAUAAACAUGAGGAUCACCCAUGUAGAAGGUGCAGGAC
apparent Kd [3]: 33.1 nM
apparent Kd [4]: 28.6 nM

UGGUACUAGGGAGGAUAUGGGAACAUACAUGAGGAUCACCCAUGUUUAAGAAUGCCGAGAGGCAACUAGAAGGCCCUAGUACCU
apparent Kd [1]: 15.7 nM
apparent Kd [2]: 4.96 nM

GGUUUUUCUGAGGAUAUUGCAUCACCCGAUUUAUAAGAAGGCAGAACAUGAGGAUCACCCAUGUGGGUUUCUAG
apparent Kd [3]: 19.4 nM
apparent Kd [4]: 24.8 nM

GCUGGUCGAGGAUAUAUAUGACGUGCUUCGGCACGAAGAUCACAUGAGGAUCACCCAUGUAGAAGGUGACCAGC
apparent Kd [3]: 53.8 nM
apparent Kd [4]: 267 nM

ACCAAUCACAUAGGAUAUAGAAUAUUAAAUUUUUACAUGAGGAUCACCCAUGUUUUAUUGGGAUACUAGAAGGAUGAGUAAUAA
apparent Kd [1]: 113 nM
apparent Kd [2]: 108 nM

UUUUAACUACAAUUACAUGAGGAUCACCCAUGUUUUGGGAUGCAGGAUAUGUGGUAUAUUAAUUAACAGAAGGGCAAUAAUUAA
apparent Kd [1]: 57.6 nM
apparent Kd [2]: 46.4 nM

AGUGUGUGGCAGGAUAUUCUGAUCGUGAGUCGGGAAGAAGGGUCUACAUGAGGAUCACCCAUGUGAGCGGUUGA
apparent Kd [3]: 248 nM
apparent Kd [4]: 432 nM

ACGUUUAAUACAGGAUAUGUUCUUAUACUAUAGAUUGGUUAUUACUUAAUUACAGAAGGGUAGAACAUGAGGAUCACCCAUGUA
apparent Kd [1]: 507 nM
apparent Kd [2]: 261 nM

CACAUGGUUACAGGAUAUGUUAGGUUGCUGUUUAUUGGAUAUUAAAUUAUUACAGAAGGGUAAUACAUGAGGAUCACCCAUGUG
apparent Kd [1]: 129 nM
apparent Kd [2]: 29.4 nM

AAUUCACAUGAGGAUCACCCAUGUCAGGAUAUGGUUUCGCGGGUUUCGGUGCGUGAGGCCAGAAGGGACAGCUA
apparent Kd [3]: 53.3 nM
apparent Kd [4]: 72.4 nM

AGGAUAGGAAAAUUUGUCCAUUGUACAGAAGGCCAACAUGAGGAUCACCCAUGUAAGAAAAGGAUGGAGGAUAUGUAUAGGGCC
apparent Kd [1]: 37.6 nM
apparent Kd [2]: 10.6 nM

UGCGCCAGAGGAUAUCGGGCUCGCAACAUGAGGAUCACCCAUGUAGUAUGGUCUUAUUUUCGAGAAGGCUGUCGUU
apparent Kd [3]: 20.9 nM
apparent Kd [4]: 17.4 nM

GCUUGGCGAGGAUAUACAUGAGGAUCACCCAUGUGAGAGAAUAAAGUGAGGAAGAAAAGUAGAAGGCGCUGAGG
apparent Kd [3]: 54 nM
apparent Kd [4]: 271 nM

AACAGUACAGGAUAUACAUGAGGAUCACCCAUGUGAGAAUUAAGUGGCAUACCACAAAGUAGAAGGGUACUGGA
apparent Kd [3]: 29.7 nM
apparent Kd [4]: 202 nM

AAGAAACAUGAGGAUCACCCAUGUAAAUAAAACACAGGAUAUCGAAUAUGGGAGAUUUAACGAGAAGGGUGAAGAA
apparent Kd [1]: 100 nM
apparent Kd [2]: 56.6 nM

UCGAUAAGGAGAGGAUAUGGACAUGAGGAUCACCCAUGUACAUGGGAAUAUAUUCUGAAUUUUUACUAGAAGGCUUACAUAAAU
apparent Kd [3]: 20.8 nM
apparent Kd [4]: 17.1 nM

GCUGGUCAAGGAUAUAUAUGACGUGCUUCGGCACGAAGAUCACAUGAGGAUCACCCAUGUAGAAGGUGACCAGC
apparent Kd [3]: 96.9 nM
apparent Kd [4]: 793 nM

UGAGCGACCACAGGAUAUACUUGGGAAGACCGAGUAGAAGGGUGGAAGAGCGUGCAGUGACAUGAGGAUCACCCAUGUGGUUGU
apparent Kd [1]: 122 nM
apparent Kd [2]: 82.2 nM

CGUGGACAUGAGGAUCACCCAUGUGAGGAUAUCGGCUGGUACGUGUUGGCUGGCAUCUCGAGAAGGCACAUAGU
apparent Kd [3]: 43.8 nM
apparent Kd [4]: 80.4 nM

GGAAUAAAUGCAGGAUAUACGUGGAAAGCUUUCAACAUGAGGAUCACCCAUGUAGAAGGGCAUCUCCCGACCGAAGCGGAUCUC
apparent Kd [3]: 5.8 nM
apparent Kd [4]: 6.27 nM

GGAGCCGGCACCGAGGAUAUUCAUAUUAAAACAUGAGGAUCACCCAUGUAGGCCAGAAGGCCUUGGGAGAAGGCGGACCGGCUCG
apparent Kd [1]: 654 nM
apparent Kd [2]: 31.1 nM

AGAAGACAUGAGGAUCACCCAUGUGGGAUUAUGGGAGGAUAUACAAAGACGAGAGUCAGAGUAGAAGGCCUAGGAC
apparent Kd [1]: 65.6 nM
apparent Kd [2]: 26.7 nM

AGUACCAUGUAGAAGGGAUAUCUGAUUCAGAUAUCAGGAUAUACAUGAGGAUCACCCAUGUAAAUGUACUGCACGAAAGUGCAA
apparent Kd [3]: 18 nM
apparent Kd [4]: 37.9 nM

GCCGGAUUUGUGAGGAUAUACCUAUGGAUACAUAGGUAGAAGGCACAUGAGGAUCACCCAUGUUCCUCUCCGGC
apparent Kd [3]: 49 nM
apparent Kd [4]: 582 nM

AGUAAGUUUGAGAAGGUGAAGUGGAAACAUGAGGAUCACCCAUGUAUUAGGAAGCCUGGUUUUGUCAAGGAUAUCGGGUUUACA
apparent Kd [1]: 17.9 nM
apparent Kd [2]: 16.5 nM

CUAAUUCAUGUAGGAUAUGCGUGGCGAAGCUAUGCAGAAGGACAUGAGGAUCACCCAUGUCUUUCCGUCUGCGUACAGACGGAA
apparent Kd [3]: 24.7 nM
apparent Kd [4]: 201 nM

GGAAAACAUGAGGAUCACCCAUGUGAAAACGUGGGAGGAUAUCGAUGGAAACCAUACUGUCGAGAAGGCCCAUGUC
apparent Kd [1]: 51.8 nM
apparent Kd [2]: 18 nM

UGUCGGAGCAGAGGAUAUUACAUGAGGAUCACCCAUGUAUGAACCAAUAGGUGGAAACAGCAAUGUAAGAAGGCUGCUCCGACA
apparent Kd [3]: 178 nM
apparent Kd [4]: 481 nM

CUAGCAUACCGAGGAUAUUCAUAUAAUAAAUAAACAUGAGGAUCACCCAUGUGGCGAAAGCCUAGGGAGAAGGCGGAAUGCUAC
apparent Kd [1]: 162 nM
apparent Kd [2]: 27 nM

UGGUACUCGGGAGGAUAUGGGAAGAUACAUGAGGAUCACCCAUGUUUAAGAAUGCCGAGAGGCAACUAGAAGGCCCUAGUACCU
apparent Kd [1]: 457 nM
apparent Kd [2]: 23.4 nM

ACAUUAAGUGCAGGAUAUGCCAACCUGGGUUCGGUAGAAGGGCACAUGAGGAUCACCCAUGUAGCGGUGGGUUGGGCCAAGGUU
apparent Kd [3]: 13.3 nM
apparent Kd [4]: 35.6 nM

UGUCGGAGCAGAGGAUAUACAUGAGGAUCACCCAUGUAAUAAGAUCAAGCCUGGAAACAGGCAAUGUAGAAGGCUGCUCCGACA
apparent Kd [3]: 34 nM
apparent Kd [4]: 422 nM

AGACUGAAGCAAGGAUAUUGUAAGGUUAUCGUACAAGAAGGUGCUGUUUAUGUCUCUUAACAUGAGGAUCACCCAUGUUUUAAA
apparent Kd [1]: 19.7 nM
apparent Kd [2]: 21.8 nM

GGUUGUCAUAGUCAUCCUUUCCGUACAUGAGGAUCACCCAUGUAGGAUAUGCUACUCACAGUGUGGCAGAAGGGCGUGUGUCUU
apparent Kd [4]: 19.4 nM

AGCUAGGCAGGAUAUACGUAAAUGUCGAAAGACGUAUUGGGACAUGAGGAUCACCCAUGUAGAAGGGUCUAGCA
apparent Kd [3]: 37.6 nM
apparent Kd [4]: 123 nM

GUAGAGUAGUGAGGAUAUACGAGCUCGAUAGAGCGGCGAUCCAUUAAUACAUGAGGAUCACCCAUGUAGAAGGCACUUCUCUAC
apparent Kd [3]: 5.83 nM
apparent Kd [4]: 72 nM

GAACGCCUAGGAUAUACAUGAGGAUCACCCAUGUCGCCCAGUCCUGGAGUGACCUCUAGUAGAAGGAGGAAUAA
apparent Kd [3]: 480 nM
apparent Kd [4]: 135 nM

AGUUGGCGAGGAUAUACAUGAGGAUCACCCAUGUGAAUAAUAAUAGUGAGGAAGAAAAGUAGAAGGCGCUGACA
apparent Kd [3]: 49.7 nM
apparent Kd [4]: 237 nM

GGACGUCACAUUAACAUGAGGAUCACCCAUGUCAAAAGACAUGAGGAUAUGCAUCCUAAUUGGAUGCAGAAGGCAUGGACGUCC
apparent Kd [1]: 449 nM
apparent Kd [2]: 35 nM

CACUUCCCGUCAGGAUAUCGCCGUAGGUCCUCGGGUCUCGCCGUCAUACAUGAGGAUCACCCAUGUGAGAAGGGACGGGUUUCA
apparent Kd [3]: 16.4 nM
apparent Kd [4]: 107 nM

GAGAAGUCAGGAUAUGCUGCUCGUCACUUGCGUGAUGAGUAGCAGAAGGGACAUGAGGAUCACCCAUGUAAAGU
apparent Kd [3]: 51.7 nM
apparent Kd [4]: 74.8 nM

AACUCACAUGAGGAUCACCCAUGUGAGGAUAUGGUUUCGCUGGCCGUAGCCAGUGGAACCAGAAGGCGCAUGAU
apparent Kd [3]: 20.1 nM
apparent Kd [4]: 20 nM

GAAGUUUCCUGAGGAUAUACAUGAGGAUCACCCAUGUAAUGCUUGACUUCAGUAGAAGGCGGGAAACGAAAUUUCGGUGAUCAG
apparent Kd [3]: 353 nM
apparent Kd [4]: 140 nM

GUCCUUUCUGAGGAUAUUAUCCUUUCCGAUUGAUAAGAAGGCAGUACAUGAGGAUCACCCAUGUGGGUUGUCUG
apparent Kd [3]: 29.8 nM
apparent Kd [4]: 38.3 nM

GGUUGGCGAGGAUAUACAUGAGGAUCACCCAUGUGAGAGAAAAAAGUGAGGAAGAAAAGUAGAAGGCGCUGACG
apparent Kd [3]: 28.1 nM
apparent Kd [4]: 123 nM

CUAUUCCGAGGAUAUACAUGAGGAUCACCCAUGUCGGGCCUCAGCGUUUAGCGCGUAAGUAGAAGGUGGGUUUC
apparent Kd [3]: 32.3 nM
apparent Kd [4]: 37.8 nM

UUGUUGUAUGUAGGAUAUGCGUAUUAUUAUUAUGCAGAAGGACAUGAGGAUCACCCAUGUAUAUUAUUAUUAUAUAUUAUAUAU
apparent Kd [3]: 26.9 nM
apparent Kd [4]: 56.1 nM

GGUUGGCGAGGAUAUACAUGAGGAUCACCCAUGUGGUCCUGUGAAAAAAAAAACCUUUGUAGAAGGCGCGGGUC
apparent Kd [3]: 292 nM
apparent Kd [4]: 281 nM

UGGUACUAGGUAGGAUAUGGGAAGAUACAUGAGGAUCACCCAUGUUUAAGAAUGCCGAGAGGCAACUAGAAGGCCCUAGUACCU
apparent Kd [1]: 652 nM
apparent Kd [2]: 78.9 nM

AGGUGAGCUCGAUGGCGACAUGAGGAUCACCCAUGUACGAUCAGAAGGGCUCGGGCAAGAAGUGGGCAGGAUAUGGUCGGUGCC
apparent Kd [3]: 3.88 nM
apparent Kd [4]: 4.51 nM

GCAUCACAUGAGGAUCACCCAUGUCUUCGGAGUCGAGGAUAUGGUCACUGUAAACAGUGGCCAGAAGGCGAGAUGC
apparent Kd [1]: 48.1 nM
apparent Kd [2]: 31.6 nM

CUUUUGUGAGGAUAUUAGUAGUAAAUAAUUAAAAUUACUACUGAGAAGGCACAUGAGGAUCACCCAUGUUCCUC
apparent Kd [3]: 33.2 nM
apparent Kd [4]: 344 nM

AAUAAUGAUAAGGAUAUCACUAGCCUCGGCUAGUGAGAAGGUAUCACAUGAGGAUCACCCAUGUGUUCCAAUAA
apparent Kd [3]: 16.1 nM
apparent Kd [4]: 40.3 nM

UUGGACGUCGUGGGAUAUGUAGGAUAUUCCUACAUGAGGAUCACCCAUGUUGACAUGGAAGAAGGACAGAAGGACGAUGUCCAU
apparent Kd [1]: 152 nM
apparent Kd [2]: 5.55 nM

GAUAGGCGAGGAUAUACAUGAGGAUCACCCAUGUAAGUAAGCCUGGCUGAAACUGAAUGUAGAAGGCGCACAUU
apparent Kd [3]: 18.4 nM
apparent Kd [4]: 45.1 nM
